From PubChem
Most compounds without a hit are left out; they make up all but 4.8% or so of the library.
HSF1 activator – increases HSF-1 driven luciferase reporter signal. AID 504408. NIH3T3-HGL HSF-1 luciferase reporter, MG132, 8 h; 100% = twice DMSO control signal. activation, % at 9 µM. 300,000 compounds, 1.7% hits;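 active = mean replicate activation of at least 50% with a set share of replicates each reaching 50%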
GPR7 antagonist – blocks human GPR7 receptor signaling. P48145. GPR7-expressing cells, fluorescence antagonist assay. inhibition, % at 4.4 µM. 290,000 compounds, 1.1% hits; in the data active = inhibition above about 16%, passing the limit was not always enough;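 note: cells stimulated with the agonist NPW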
Target sequence (P48145 whole entry, looked up): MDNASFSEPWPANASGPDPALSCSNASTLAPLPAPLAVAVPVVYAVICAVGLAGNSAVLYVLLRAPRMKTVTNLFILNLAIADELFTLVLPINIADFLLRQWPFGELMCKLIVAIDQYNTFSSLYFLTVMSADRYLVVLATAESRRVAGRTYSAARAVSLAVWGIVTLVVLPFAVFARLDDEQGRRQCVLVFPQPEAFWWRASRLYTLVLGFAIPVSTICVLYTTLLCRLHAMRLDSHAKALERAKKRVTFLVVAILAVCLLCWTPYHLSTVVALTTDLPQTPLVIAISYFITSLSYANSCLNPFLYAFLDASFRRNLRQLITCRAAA
Jurkat NFkB inh – lowers PMA/ionomycin-induced NF-kB signal in Jurkat cells. 330,000 compounds, 0.53% hits. inhibition, % at 4 µM. PMA/ionomycin-induced NF-kB luciferase reporter, luminescence. AID 435003; in the data active = inhibition above about 50%
HSF1 inh – HSF1 inhibition; 300,000 compounds, 0.77% hits; NIH3T3-HGL HSE-luciferase, MG132-induced, luminescence 8 h; hits give low values; AID 2098; activity change, negative = inhibition, % at 7.5 µM (by protocol);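 active = more than half of replicate wells show activity change below -50%, luminescence cut by over half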;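 note: luciferase reports HSF-1 transcriptional activity via heat shock element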
T cruzi repl – blocks replication of Trypanosoma cruzi; T. cruzi beta-gal in NIH3T3, luminescence, 90 h; inhibition, % (no concentration beside the values); 300,000 compounds, 1.4% hits; AID 1885;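 active = mean inhibition across valid replicates above about 55%, limit read from the data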;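 note: signal also drops with host cell toxicity which is not excluded here; higher percent means less beta-gal luminescence so fewer parasites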
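Read-out: Parasite load inhibition, % | Test system: Mouse NIH/3T3 fibroblasts infected with β-gal-expressing T. cruzi Tulahuen C4 | Amount: 5,000 cells/well | Medium: DMEM, 2% fetal bovine serum | Signal: GalScreen β-gal luminescence, detergent lysis, 60 min | Timing: 3 h attach, ≥90 h co-culture | Also added: Tulahuen C4 trypomastigotes, 5000/well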
697 NFkB inh – inhibitors of the PMA/ionomycin-induced NF-kB reporter in 697 B cells. 697 B-cell NF-kB luciferase reporter, 16 h. 330,000 compounds, 0.33% hits. inhibition, % at 4 µM; in the data active = inhibition above about 35%
GPR7 antag cf – confirmation of human GPR7 antagonists; shares compounds with GPR7 antagonist; inhibition, % at 4.4 µM; 2,400 compounds, 52% hits; AID 1952; GPR7-expressing cells, calcium fluorescence antagonist mode; in the data active = inhibition above about 24%;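 note: stimulated with the GPR7 agonist NPW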
MCHR1 antag – antagonizes human MCHR1, a GPR7 antagonist counter-screen; shares compounds with GPR7 antagonist; 2,400 compounds, 62% hits; AID 2148; MCHR1-expressing cells, fluorescence antagonist assay; inhibition, % at 4.4 µM; in the data active = inhibition above about 22%
Numbers stand for hits.

How did CCOc1ccc(CCNC(=O)CCc2nnc3ccc(N4CCOCC4)nn23)cc1OCC do in these assays?
HSF1 activator: inactive; GPR7 antagonist: 30; Jurkat NFkB inh: inactive; HSF1 inh: inactive; T cruzi repl: inactive; 697 NFkB inh: inactive; GPR7 antag cf: inactive; MCHR1 antag: inactive

What do the screens show for `O=C(CCN1C(=O)c2ccccc2S1(=O)=O)Nc1cc(Cl)ccc1Cl`?
HSF1 activator: inactive; Jurkat NFkB inh: inactive; HSF1 inh: inactive; T cruzi repl: inactive; 697 NFkB inh: inactive

Results for Cc1ccc(-c2nc3ncccc3o2)cc1NC(=O)c1ccco1 ?
HSF1 activator: inactive; GPR7 antagonist: inactive; Jurkat NFkB inh: inactive; HSF1 inh: inactive; T cruzi repl: inactive; 697 NFkB inh: inactive

Results for CNS(=O)(=O)c1cccc(C(=O)OCC(=O)NC2CCCC(C)C2C)c1 (stereo not drawn) ?
Jurkat NFkB inh: inactive; 697 NFkB inh: inactive

What do the screens show for `CCOc1cc([N+](=O)[O-])cc2c1C(=O)Nc1ccccc1O2`?
HSF1 activator: inactive; GPR7 antagonist: inactive; Jurkat NFkB inh: inactive; HSF1 inh: inactive; T cruzi repl: inactive; 697 NFkB inh: inactive

Results for CC(=O)c1cccc(NC(=O)c2ccc(N(C)S(=O)(=O)c3ccc(C)cc3)cc2)c1 ?
HSF1 activator: inactive; GPR7 antagonist: 30.5; Jurkat NFkB inh: inactive; HSF1 inh: inactive; T cruzi repl: inactive; 697 NFkB inh: inactive; GPR7 antag cf: inactive; MCHR1 antag: 37.5

Results for Cc1ccccc1NS(=O)(=O)c1cccc(C(=O)Nc2cccc(C(=O)O)c2)c1 ?
HSF1 activator: inactive; GPR7 antagonist: inactive; Jurkat NFkB inh: inactive; HSF1 inh: inactive; T cruzi repl: inactive; 697 NFkB inh: inactive

How did COC(=O)CCN1CCN(S(=O)(=O)c2ccc3c(c2)OCCO3)CC1 do in these assays?
Jurkat NFkB inh: inactive; 697 NFkB inh: inactive

Results for O=C(NC(Cc1ccccc1)C(=O)N1CCN(S(=O)(=O)c2ccccc2)CC1)c1ccccc1 (stereo not drawn) ?
HSF1 activator: inactive; GPR7 antagonist: 21.9; Jurkat NFkB inh: inactive; HSF1 inh: inactive; T cruzi repl: inactive; 697 NFkB inh: inactive; GPR7 antag cf: inactive; MCHR1 antag: inactive

Results for CCOc1ccc(NC2=C(Cl)C(=O)N(Cc3ccccc3)C2=O)cc1 ?
HSF1 activator: inactive; GPR7 antagonist: 73.8; Jurkat NFkB inh: inactive; HSF1 inh: inactive; T cruzi repl: inactive; 697 NFkB inh: inactive; GPR7 antag cf: 99.3; MCHR1 antag: 64.2

What do the screens show for `CC(NC(=S)Nc1ccc(F)cc1)C(c1cccs1)N1CCOCC1` (stereo not drawn)?
HSF1 activator: inactive; GPR7 antagonist: 22.9; Jurkat NFkB inh: inactive; HSF1 inh: inactive; T cruzi repl: inactive; 697 NFkB inh: inactive; GPR7 antag cf: inactive; MCHR1 antag: inactive

How did O=C(NCC(O)CO)c1ccc2[nH]c3ccccc3c2c1 (stereo not drawn) do in these assays?
HSF1 activator: inactive; GPR7 antagonist: 25.8; Jurkat NFkB inh: inactive; HSF1 inh: inactive; T cruzi repl: inactive; 697 NFkB inh: inactive; GPR7 antag cf: inactive; MCHR1 antag: inactive

What do the screens show for `Cc1cccc(NC(=O)c2csnn2)n1`?
HSF1 activator: inactive; GPR7 antagonist: inactive; Jurkat NFkB inh: inactive; HSF1 inh: inactive; T cruzi repl: inactive; 697 NFkB inh: inactive

Results for COc1ccc(N=C2SCC(c3ccc([N+](=O)[O-])cc3)=NN2CCO)cc1 ?
HSF1 activator: inactive; GPR7 antagonist: 31.8; Jurkat NFkB inh: inactive; HSF1 inh: inactive; T cruzi repl: inactive; 697 NFkB inh: inactive; GPR7 antag cf: 28.1; MCHR1 antag: 40.1
